Drawing on ChEMBL document CHEMBL1152560, “Substituted 2-arylbenzothiazoles as kinase inhibitors: hit-to-lead optimization” (Bioorg Med Chem, 2009), this text covers residual activity and IC50 for three compounds.

Assay [1] concerns the target T1, Ephrin type-B receptor 4 (Homo sapiens) (UniProt P54760).
T1 sequence (whole entry): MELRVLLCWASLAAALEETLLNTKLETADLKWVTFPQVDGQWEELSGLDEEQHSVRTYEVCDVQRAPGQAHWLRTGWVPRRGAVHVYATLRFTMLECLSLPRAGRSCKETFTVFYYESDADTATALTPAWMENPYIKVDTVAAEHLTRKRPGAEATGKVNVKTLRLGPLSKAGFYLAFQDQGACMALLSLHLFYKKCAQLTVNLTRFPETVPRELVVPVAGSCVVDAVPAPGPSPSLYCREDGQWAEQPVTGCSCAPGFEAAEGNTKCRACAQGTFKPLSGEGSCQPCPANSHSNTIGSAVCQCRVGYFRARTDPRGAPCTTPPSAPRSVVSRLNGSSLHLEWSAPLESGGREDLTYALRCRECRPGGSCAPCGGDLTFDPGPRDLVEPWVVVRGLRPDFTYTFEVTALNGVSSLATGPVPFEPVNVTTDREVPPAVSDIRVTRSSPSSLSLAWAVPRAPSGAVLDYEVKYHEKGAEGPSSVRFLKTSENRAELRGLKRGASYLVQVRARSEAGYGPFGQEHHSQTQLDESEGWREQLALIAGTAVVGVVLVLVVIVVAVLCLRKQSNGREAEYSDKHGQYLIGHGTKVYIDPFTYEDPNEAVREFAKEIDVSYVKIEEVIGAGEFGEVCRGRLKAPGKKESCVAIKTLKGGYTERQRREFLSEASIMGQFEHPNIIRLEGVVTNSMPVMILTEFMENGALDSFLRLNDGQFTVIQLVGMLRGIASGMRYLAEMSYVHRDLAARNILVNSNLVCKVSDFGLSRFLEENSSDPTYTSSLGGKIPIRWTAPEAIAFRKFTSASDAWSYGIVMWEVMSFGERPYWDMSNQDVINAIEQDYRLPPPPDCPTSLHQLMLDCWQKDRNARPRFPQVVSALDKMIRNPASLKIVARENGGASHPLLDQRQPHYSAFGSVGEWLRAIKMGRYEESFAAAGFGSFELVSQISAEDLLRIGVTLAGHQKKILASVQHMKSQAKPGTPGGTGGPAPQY
As to the kind of experiment: Residual activity of EPHB4 at 0.1 uM by microplate scintillation counting.

The target in assay [2] is T2, Eukaryotic translation initiation factor 2-alpha kinase 3 (Homo sapiens) (UniProt Q9NZJ5).
T2 sequence (whole entry): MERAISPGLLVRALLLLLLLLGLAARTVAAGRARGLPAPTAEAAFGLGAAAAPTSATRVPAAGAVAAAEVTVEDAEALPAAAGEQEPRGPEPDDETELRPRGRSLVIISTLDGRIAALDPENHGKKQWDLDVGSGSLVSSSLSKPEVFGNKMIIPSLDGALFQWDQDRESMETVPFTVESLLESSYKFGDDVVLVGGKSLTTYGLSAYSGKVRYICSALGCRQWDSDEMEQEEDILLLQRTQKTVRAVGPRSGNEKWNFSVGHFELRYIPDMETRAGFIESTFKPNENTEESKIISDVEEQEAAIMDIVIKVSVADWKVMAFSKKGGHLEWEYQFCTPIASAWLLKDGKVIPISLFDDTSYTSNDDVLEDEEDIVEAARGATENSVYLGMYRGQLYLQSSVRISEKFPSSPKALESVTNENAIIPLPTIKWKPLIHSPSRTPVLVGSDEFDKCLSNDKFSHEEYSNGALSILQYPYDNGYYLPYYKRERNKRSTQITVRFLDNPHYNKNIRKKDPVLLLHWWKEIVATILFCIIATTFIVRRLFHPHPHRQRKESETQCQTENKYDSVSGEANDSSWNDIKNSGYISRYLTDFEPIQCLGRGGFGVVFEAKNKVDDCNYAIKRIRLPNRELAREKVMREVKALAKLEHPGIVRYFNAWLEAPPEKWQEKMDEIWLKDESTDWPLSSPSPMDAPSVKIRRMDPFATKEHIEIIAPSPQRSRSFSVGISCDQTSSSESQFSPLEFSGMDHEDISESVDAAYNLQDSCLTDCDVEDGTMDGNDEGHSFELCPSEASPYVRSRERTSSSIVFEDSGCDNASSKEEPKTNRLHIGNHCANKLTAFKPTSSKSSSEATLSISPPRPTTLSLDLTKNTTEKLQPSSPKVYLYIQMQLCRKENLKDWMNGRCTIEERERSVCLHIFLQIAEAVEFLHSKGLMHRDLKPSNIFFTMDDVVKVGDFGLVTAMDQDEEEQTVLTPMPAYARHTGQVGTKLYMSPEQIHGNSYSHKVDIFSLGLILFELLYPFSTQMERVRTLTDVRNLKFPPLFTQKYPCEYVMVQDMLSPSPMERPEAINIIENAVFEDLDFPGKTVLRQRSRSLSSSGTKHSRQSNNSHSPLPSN
The experiment in a line: Residual activity of EIF2AK3 at 10 uM by microplate scintillation counting.

Assay [3] addresses T3, Serine/threonine-protein kinase 4 (Homo sapiens) (UniProt Q13043).
T3 sequence (whole entry): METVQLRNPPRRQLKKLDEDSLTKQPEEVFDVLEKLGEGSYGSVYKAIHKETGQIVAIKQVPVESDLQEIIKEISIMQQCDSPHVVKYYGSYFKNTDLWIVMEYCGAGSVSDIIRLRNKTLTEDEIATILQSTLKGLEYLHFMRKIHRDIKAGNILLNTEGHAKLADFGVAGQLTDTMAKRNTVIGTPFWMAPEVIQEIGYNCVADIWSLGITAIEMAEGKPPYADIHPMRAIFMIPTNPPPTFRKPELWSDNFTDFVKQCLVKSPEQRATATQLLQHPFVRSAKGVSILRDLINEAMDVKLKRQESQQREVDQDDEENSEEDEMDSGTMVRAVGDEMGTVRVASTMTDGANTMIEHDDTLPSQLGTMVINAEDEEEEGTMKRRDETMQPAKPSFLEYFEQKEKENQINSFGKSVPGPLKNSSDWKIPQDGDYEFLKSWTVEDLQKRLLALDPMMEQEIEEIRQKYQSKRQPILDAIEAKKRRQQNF
As to the kind of experiment: Residual activity of MST1 at 10 uM by microplate scintillation counting.

The target in assay [4] is Casein kinase I isoform gamma-3 (Homo sapiens) (UniProt Q9Y6M4). The experiment in a line: Residual activity of CK1gamma3 at 0.1 uM by microplate scintillation counting.
Assay [5] deals with SRSF protein kinase 1 (Homo sapiens) (UniProt Q96SB4). The experiment in a line: Residual activity of SRPK1 at 0.1 uM by microplate scintillation counting.
The target of assay [6] is SRSF protein kinase 2 (Homo sapiens) (UniProt P78362). As to the kind of experiment: Residual activity of SRPK2 at 0.1 uM by microplate scintillation counting.
For assay [7], the target named is Wee1-like protein kinase (Homo sapiens) (UniProt P30291). As to the kind of experiment: Residual activity of WEE1 at 10 uM by microplate scintillation counting.
The target in the next assay is Aurora kinase B (Homo sapiens, UniProt Q96GD4). The experiment in a line: Inhibition of Aurora-B by microplate scintillation counting. The method in brief: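 Substrates: tetra(LRRWSLG) for Aurora A/B; poly(Ala,Glu,Lys,Tyr)6:2:5:1 for PDGFRβ; poly(Glu,Tyr)4:1 for TIE2 and VEGFR2. Stopped with 2% H3PO4.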
Chain of Aurora kinase B (Q96GD4 whole entry): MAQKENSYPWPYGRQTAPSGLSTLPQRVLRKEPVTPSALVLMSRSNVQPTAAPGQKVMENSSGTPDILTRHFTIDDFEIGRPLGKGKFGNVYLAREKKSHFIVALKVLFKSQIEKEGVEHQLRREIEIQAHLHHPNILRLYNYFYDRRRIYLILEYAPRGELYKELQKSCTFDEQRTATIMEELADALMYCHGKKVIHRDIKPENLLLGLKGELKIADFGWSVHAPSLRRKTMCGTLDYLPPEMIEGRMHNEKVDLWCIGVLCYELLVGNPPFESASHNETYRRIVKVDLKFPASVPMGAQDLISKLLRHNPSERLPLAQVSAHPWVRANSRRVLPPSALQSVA

Chain of SRSF protein kinase 1 (Homo sapiens) (Q96SB4 whole entry): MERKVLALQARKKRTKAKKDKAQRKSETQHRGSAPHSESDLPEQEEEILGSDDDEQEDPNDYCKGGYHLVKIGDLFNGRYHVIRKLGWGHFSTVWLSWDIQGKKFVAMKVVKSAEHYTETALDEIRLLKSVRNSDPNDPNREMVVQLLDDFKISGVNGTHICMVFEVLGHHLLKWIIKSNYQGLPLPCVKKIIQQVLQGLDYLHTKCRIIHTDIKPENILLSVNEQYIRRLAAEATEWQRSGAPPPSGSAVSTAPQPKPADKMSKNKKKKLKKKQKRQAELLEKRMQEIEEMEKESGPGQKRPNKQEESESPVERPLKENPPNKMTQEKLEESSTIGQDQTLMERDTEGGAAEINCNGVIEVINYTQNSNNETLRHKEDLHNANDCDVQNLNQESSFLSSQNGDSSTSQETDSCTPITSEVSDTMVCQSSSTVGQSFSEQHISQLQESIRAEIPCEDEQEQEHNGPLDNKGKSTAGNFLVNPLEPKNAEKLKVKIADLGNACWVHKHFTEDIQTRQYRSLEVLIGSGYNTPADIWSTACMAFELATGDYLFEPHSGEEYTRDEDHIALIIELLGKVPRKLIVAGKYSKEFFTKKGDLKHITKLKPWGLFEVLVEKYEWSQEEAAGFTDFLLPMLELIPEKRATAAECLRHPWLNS
Chain of Wee1-like protein kinase (Homo sapiens) (P30291 whole entry, looked up): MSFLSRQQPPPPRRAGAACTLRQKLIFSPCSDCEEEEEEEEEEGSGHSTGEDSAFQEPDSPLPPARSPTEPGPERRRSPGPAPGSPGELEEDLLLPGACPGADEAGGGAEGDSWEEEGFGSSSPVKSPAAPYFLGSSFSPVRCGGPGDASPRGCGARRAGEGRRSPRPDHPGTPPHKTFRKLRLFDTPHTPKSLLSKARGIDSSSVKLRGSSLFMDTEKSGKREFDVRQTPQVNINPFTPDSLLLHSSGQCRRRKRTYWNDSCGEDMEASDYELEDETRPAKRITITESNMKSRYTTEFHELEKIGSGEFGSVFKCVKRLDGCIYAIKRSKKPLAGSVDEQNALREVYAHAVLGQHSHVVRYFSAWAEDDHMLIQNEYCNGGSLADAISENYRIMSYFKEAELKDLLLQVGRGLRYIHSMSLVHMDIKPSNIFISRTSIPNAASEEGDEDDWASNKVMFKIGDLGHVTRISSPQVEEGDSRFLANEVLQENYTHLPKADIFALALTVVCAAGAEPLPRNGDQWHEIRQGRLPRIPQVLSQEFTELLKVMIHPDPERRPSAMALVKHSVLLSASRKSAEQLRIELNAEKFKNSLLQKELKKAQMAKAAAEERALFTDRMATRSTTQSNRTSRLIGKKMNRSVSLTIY
Chain of Casein kinase I isoform gamma-3 (Homo sapiens) (Q9Y6M4 whole entry, looked up, canonical isoform): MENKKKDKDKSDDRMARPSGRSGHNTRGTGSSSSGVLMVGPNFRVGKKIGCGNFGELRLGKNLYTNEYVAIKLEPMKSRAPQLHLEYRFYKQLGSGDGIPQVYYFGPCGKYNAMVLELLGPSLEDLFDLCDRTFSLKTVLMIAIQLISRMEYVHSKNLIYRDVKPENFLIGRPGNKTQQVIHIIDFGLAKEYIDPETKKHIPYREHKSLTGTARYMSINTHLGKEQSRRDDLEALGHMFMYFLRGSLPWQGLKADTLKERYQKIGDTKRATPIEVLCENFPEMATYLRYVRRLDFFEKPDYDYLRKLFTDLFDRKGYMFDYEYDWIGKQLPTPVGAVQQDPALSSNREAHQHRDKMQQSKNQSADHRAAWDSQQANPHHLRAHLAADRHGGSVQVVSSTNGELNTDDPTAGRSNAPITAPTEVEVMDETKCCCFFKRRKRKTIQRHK
Chain of SRSF protein kinase 2 (Homo sapiens) (P78362 whole entry, looked up): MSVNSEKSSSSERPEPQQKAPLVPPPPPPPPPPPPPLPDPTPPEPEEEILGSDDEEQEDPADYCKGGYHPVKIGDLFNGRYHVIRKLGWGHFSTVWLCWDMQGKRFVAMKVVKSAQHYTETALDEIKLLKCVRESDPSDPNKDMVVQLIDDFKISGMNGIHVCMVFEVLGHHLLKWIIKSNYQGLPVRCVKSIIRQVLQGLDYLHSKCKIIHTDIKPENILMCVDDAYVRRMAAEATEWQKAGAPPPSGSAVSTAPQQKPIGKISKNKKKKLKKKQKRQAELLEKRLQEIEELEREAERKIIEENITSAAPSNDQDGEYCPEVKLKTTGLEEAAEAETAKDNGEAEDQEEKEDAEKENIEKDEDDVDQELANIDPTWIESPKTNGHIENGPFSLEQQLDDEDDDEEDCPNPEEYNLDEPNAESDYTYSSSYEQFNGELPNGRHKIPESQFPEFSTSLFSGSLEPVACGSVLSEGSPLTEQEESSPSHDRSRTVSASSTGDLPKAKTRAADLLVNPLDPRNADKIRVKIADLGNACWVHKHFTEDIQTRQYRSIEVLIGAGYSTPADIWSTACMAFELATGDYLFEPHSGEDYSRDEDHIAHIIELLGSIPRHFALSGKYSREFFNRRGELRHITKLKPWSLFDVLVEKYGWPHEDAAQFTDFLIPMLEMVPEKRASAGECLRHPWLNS

Take `COc1cc2c(Oc3ccc(-c4nc5ccccc5s4)cc3F)ncnc2cc1OCCCN1CCN(C)CC1`: the residual activity (as a rule, the signal under treatment as a percentage of the control signal) in assay [1] stood at 98%; in assay [2], 155%; in assay [3] it was 26%; in assay [4], 90%; in assay [5] it was 91%; in assay [6], 100%. Also, the residual activity in assay [7] was found to be 2%. On Aurora kinase B, the IC50 (usually the concentration at which inhibition is half-maximal) was 130 nM.

As for `COc1cc2c(Oc3ccc(-c4nc5ccccc5s4)cc3)ncnc2cc1OCCCN1CCN(C)CC1`, the residual activity in assay [1] came to 108%; in assay [2] it was 256%; in assay [3], 23%; in assay [4], 76%; in assay [5], 96%; in assay [6], 103%. Moreover, in assay [7], the residual activity is 2%. Moreover, the IC50 against Aurora kinase B worked out at 63 nM.

Consider `COc1cc2c(Oc3ccc(-c4nc5ccccc5s4)cc3)ncnc2cc1OCCCN1CCCC1`, for which the residual activity in assay [1] turned out to be 98%; in assay [2] it was 239%; in assay [3], 30%; in assay [4], 94%; in assay [5], 103%; in assay [6], 96%. For the same compound, the residual activity in assay [7] amounted to 46%. The midpoint of inhibition on Aurora kinase B, the IC50, lay at 162 nM.
